The source made the active and inactive calls. No cut-off for these calls is given here.
Columns and labels:
[1] = Cytotoxicity against human MSC assessed as cell viability at 10 uM treated for 6 days measured on day 7 by alamar blue assay (reference value: 96 to 101%); conditions: MSC cells, read-out: Activity
MSC [2] = assay: (§1) Induction of osteogenic differentiation in human MSC assessed as increase in ALP activity at 5 uM using p-NPP as substrate after 9 days by colorimetric method relative to control; format: functional
Procedure, shortened: (§2)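 ALP read on day 9 in passage-3 bone-marrow hMSCs cultured at high density in Os.D medium. Compound (1, 5 or 10 μM, 0.1% v/v DMSO final) was re-applied on days 0, 3 and 6. Colorimetric p-nitrophenyl phosphate method, normalised to time and cell number (pNP/min/20,000 cells). Expressed as % of untreated control; three independent triplicate experiments; one-way ANOVA versus vehicle.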

[3] = Cytotoxicity against human MSC assessed as cell viability at 5 uM treated for 6 days measured on day 7 by alamar blue assay (reference value: 96 to 101%); conditions: MSC cells, read-out: Activity
[4] = Cytotoxicity against human MSC assessed as cell viability at 5 uM treated for 3 days measured on day 4 by alamar blue assay (reference value: 97 to 100%); conditions: MSC cells, read-out: Activity
MSC [5] = assay: Induction of osteogenic differentiation in human MSC assessed as increase in ALP activity at 1 uM using p-NPP as substrate after 9 days by colorimetric method relative to control; format: functional; procedure, shortened: as §2
[6] = Cytotoxicity against human MSC assessed as cell viability at 10 uM measured on day 1 by alamar blue assay (reference value: 97 to 101%); conditions: MSC cells, read-out: Activity
[7] = Cytotoxicity against human MSC assessed as cell viability at 1 uM treated for 6 days measured on day 7 by alamar blue assay (reference value: 96 to 101%); conditions: MSC cells, read-out: Activity
[8] = Cytotoxicity against human MSC assessed as cell viability at 5 uM measured on day 1 by alamar blue assay (reference value: 97 to 101%); conditions: MSC cells, read-out: Activity
MSC [9] = assay: (§3) Induction of osteogenic differentiation in human MSC assessed as increase in ALP activity at 10 uM using p-NPP as substrate after 9 days by colorimetric method relative to control; format: functional; procedure, shortened: as §2
[10] = Cytotoxicity against human MSC assessed as cell viability at 10 uM treated for 3 days measured on day 4 by alamar blue assay (reference value: 97 to 100%); conditions: MSC cells, read-out: Activity
[11] = Cytotoxicity against human MSC assessed as cell viability at 1 uM measured on day 1 by alamar blue assay (reference value: 97 to 101%); conditions: MSC cells, read-out: Activity
[12] = Cytotoxicity against human MSC assessed as decrease in cell number at 1 to 10 uM after 9 days by methylene blue staining based microscopy relative to control; conditions: 216 h
Procedure, shortened: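 Passage-3 bone-marrow hMSCs, high density in Os.D medium, dosed with 1, 5 or 10 μM compound (0.1% v/v DMSO final) on days 0, 3 and 6 with medium changes. Cell number measured on day 9 by methylene blue proliferation assay. Expressed as % of untreated control; three independent triplicate experiments, mean ± SEM, one-way ANOVA versus vehicle.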

[13] = Cytotoxicity against human MSC assessed as cell viability at 1 uM treated for 3 days measured on day 4 by alamar blue assay (reference value: 97 to 100%); conditions: MSC cells, read-out: Activity
[14] = as §1; format: functional; procedure, shortened: as §2
[15] = as §3; format: functional; procedure, shortened: as §2
MSC [16] = assay: Induction of osteogenic differentiation in human MSC assessed as increase in ALP activity using p-NPP as substrate after 9 days by colorimetric method; format: functional; procedure, shortened: as §2

| SMILES | viability at 144 h, 10 µM [1] [%] | Activity (MSC [2]) | viability at 144 h, 5 µM [3] [%] | viability at 72 h, 5 µM [4] [%] | Activity (MSC [5]) | viability at 1 day, 10 µM [6] [%] | viability at 144 h, 1 µM [7] [%] | viability at 1 day, 5 µM [8] [%] | Activity (MSC [9]) | viability at 72 h, 10 µM [10] [%] | viability at 1 day, 1 µM [11] [%] | Activity [12] | viability at 72 h, 1 µM [13] [%] | fold change (FC) [14] | fold change (FC) [15] | Activity (MSC [16]) | fold change (FC) [12] |
| --- | --- | --- | --- | --- | --- | --- | --- | --- | --- | --- | --- | --- | --- | --- | --- | --- | --- |
| O=c1cc(-c2ccccc2)oc2ccccc12 [FLAVONE] | 98 | inactive | 102 | 93 | inactive | 106 | 100 | 103 | inactive | 92 | 102 | Toxic | 93 | – | – | – | – |
| COc1cc([C@@H]2CC(=O)c3c(O)cc(O)cc3O2)ccc1O | – | inactive | – | – | inactive | – | – | – | inactive | – | – | – | – | – | – | – | – |
| O=C1c2c(O)cc(O)cc2O[C@H](c2ccc(O)c(O)c2)[C@H]1O [(+)-TAXIFOLIN] | 101 | inactive | 98 | 92 | inactive | 102 | 98 | 101 | inactive | 92 | 103 | – | 92 | – | – | – | – |
| O=c1c(O)c(-c2ccc(O)c(O)c2)oc2cc(O)ccc12 [FISETIN] | 96 | – | 97 | 97 | inactive | 86 | 98 | 98 | – | 95 | 98 | Toxic | 96 | 1.52 | 1.32 | – | – |
| O=c1c(O)c(-c2ccc(O)c(O)c2)oc2cc(O)cc(O)c12 [QUERCETIN] | 101 | – | 104 | 100 | inactive | 89 | 103 | 100 | – | 101 | 101 | Toxic | 98 | 1.52 | 1.32 | – | – |
| COc1ccc(-c2oc3cc(O)cc(O)c3c(=O)c2O)cc1O [TAMARIXETIN] | 93 | – | 96 | 97 | inactive | 102 | 94 | 102 | – | 93 | 105 | Toxic | 97 | 1.52 | 1.32 | Dose-dependent effect | – |
| O=C1C[C@@H](c2ccc(O)cc2)Oc2cc(O)cc(O)c21 [NARINGENIN] | 103 | inactive | 102 | 104 | inactive | 105 | 100 | 105 | – | 106 | 104 | – | 101 | – | 1.53 | – | – |
| Oc1cc(O)c2c(c1)O[C@H](c1ccc(O)c(O)c1)[C@H](O)C2 [(-)-EPICATECHIN] | 98 | inactive | 98 | 95 | inactive | 84 | 96 | 90 | inactive | 94 | 92 | – | 98 | – | – | – | 0.43 |

Reference: ChEMBL document CHEMBL3739259, “Defining Key Structural Determinants for the Pro-osteogenic Activity of Flavonoids” (J Nat Prod, 2015)
